We go through 13 compounds from ChEMBL document CHEMBL4020716, “The synthesis and evaluation of new butadiene derivatives as tubulin polymerization inhibitors” (Bioorg Med Chem, 2017).

Activity calls are given as the source filed them. The rule behind the calls is not given here.

The subject of one experiment is A549. Kind of experiment: Antiproliferative activity against human A549 cells after 48 hrs by MTT assay. The format is functional, cell-based. The settings on record: A549, 48 h. An outline of the steps: (§1)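 Cells in logarithmic growth were seeded at 5 × 10^3 cells/well and left for 24 h, then exposed to a range of compound concentrations for 48 h. MTT (5 mg/mL) was added for 4 h, the formazan was dissolved in DMSO and absorbance read at 570 nm. IC50 is the concentration giving 50% growth inhibition, from at least three independent experiments, mean ± SD. Culture: DMEM, 10% heat-inactivated FBS, penicillin/streptomycin, 37 °C, 5% CO2.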
In general terms: Tetrazolium dyes change colour on reduction, which living cells bring about.

Experiment [1] concerns HeLa. The experiment is described as follows: Antiproliferative activity against human HeLa cells after 48 hrs by MTT assay. The format is functional, cell-based. Summed up:
as §1

For the next experiment, the system named is PC-3. Kind of experiment: Antiproliferative activity against human PC3 cells after 48 hrs by MTT assay. In kind it is functional, cell-based. The following applies: PC-3, 48 h. Summed up: as §1
The subject of another experiment is MCF7. The experiment is described as follows: Antiproliferative activity against human MCF7 cells after 48 hrs by MTT assay. The format is functional, cell-based. The settings on record: MCF7, 48 h. An outline of the steps: as §1
The next experiment has as its system A2780. The experiment is described as follows: Antiproliferative activity against human A2780 cells after 48 hrs by MTT assay. In kind it is functional, cell-based. The following applies: A2780, 48 h. Summed up:
as §1

Experiment [2] is described as follows: Inhibition of porcine brain tubulin polymerization preincubated for 1 min followed by addition of tubulin measured every 60 s for 90 min by DAPI staining-based fluorescence assay. Details: species or system Sus scrofa.
The subject of experiment [3] is HeLa. Kind of experiment: Induction of morphological changes in human HeLa cells assessed as microtubule shrinking at 25 to 100 nM after 24 hrs by Hoechst 33342 staining-based laser scanning confocal microscopic method. The format is functional, cell-based.
Experiment [4] has as its system HeLa. The experiment is described as follows: Induction of morphological changes in human HeLa cells assessed as membrane blebbing at 25 to 100 nM after 24 hrs by Hoechst 33342 staining-based laser scanning confocal microscopic method. The format is functional, cell-based.
In experiment [5] the test system is HeLa. The experiment is described as follows: Induction of morphological changes in human HeLa cells assessed as chromatin condensation at 25 to 100 nM after 24 hrs by Hoechst 33342 staining-based laser scanning confocal microscopic method. The format is functional, cell-based.
Experiment [6] has as its system HeLa. Kind of experiment: Induction of apoptosis in human HeLa cells assessed as early apoptotic cells at 25 nM after 24 hrs by Annexin-V/FITC/propidium iodide staining-based flow cytometry method (reference value: 0.59%). The format is functional. Background: A flow cytometer gives signals particle by particle.
The test system of experiment [7] is HeLa. Kind of experiment: Induction of apoptosis in human HeLa cells assessed as live cells at 25 nM after 24 hrs by Annexin-V/FITC/propidium iodide staining-based flow cytometry method (reference value: 99.1%). In kind it is functional.
Experiment [8] deals with HeLa. Kind of experiment: Induction of apoptosis in human HeLa cells assessed as late apoptotic cells at 25 nM after 24 hrs by Annexin-V/FITC/propidium iodide staining-based flow cytometry method (reference value: 0.26%). The format is functional.
Experiment [9] relates to HeLa. The experiment is described as follows: Induction of apoptosis in human HeLa cells assessed as necrotic cells at 25 nM after 24 hrs by Annexin-V/FITC/propidium iodide staining-based flow cytometry method (reference value: 0.04%). The format is functional.
For experiment [10], the system named is HeLa. The experiment is described as follows: Induction of apoptosis in human HeLa cells assessed as early apoptotic cells at 50 nM after 24 hrs by Annexin-V/FITC/propidium iodide staining-based flow cytometry method (reference value: 0.59%). In kind it is functional.
In experiment [11] the test system is HeLa. Kind of experiment: Induction of apoptosis in human HeLa cells assessed as live cells at 50 nM after 24 hrs by Annexin-V/FITC/propidium iodide staining-based flow cytometry method (reference value: 99.1%). The format is functional.
Experiment [12] deals with HeLa. The experiment is described as follows: Induction of apoptosis in human HeLa cells assessed as early apoptotic cells at 100 nM after 24 hrs by Annexin-V/FITC/propidium iodide staining-based flow cytometry method (reference value: 0.59%). The format is functional.
For experiment [13], the system named is HeLa. The experiment is described as follows: Induction of apoptosis in human HeLa cells assessed as late apoptotic cells at 50 nM after 24 hrs by Annexin-V/FITC/propidium iodide staining-based flow cytometry method (reference value: 0.26%). In kind it is functional.
Experiment [14] has as its system HeLa. The experiment is described as follows: Induction of apoptosis in human HeLa cells assessed as necrotic cells at 50 nM after 24 hrs by Annexin-V/FITC/propidium iodide staining-based flow cytometry method (reference value: 0.04%). The format is functional.
The test system of experiment [15] is HeLa. Kind of experiment: Induction of apoptosis in human HeLa cells assessed as live cells at 100 nM after 24 hrs by Annexin-V/FITC/propidium iodide staining-based flow cytometry method (reference value: 99.1%). In kind it is functional.
For experiment [16], the system named is HeLa. The experiment is described as follows: Induction of apoptosis in human HeLa cells assessed as late apoptotic cells at 100 nM after 24 hrs by Annexin-V/FITC/propidium iodide staining-based flow cytometry method (reference value: 0.26%). The format is functional.
Experiment [17] deals with HeLa. The experiment is described as follows: Induction of apoptosis in human HeLa cells assessed as necrotic cells at 100 nM after 24 hrs by Annexin-V/FITC/propidium iodide staining-based flow cytometry method (reference value: 0.04%). The format is functional.
In experiment [18] the test system is HeLa. Kind of experiment: Induction of apoptosis in human HeLa cells after 24 hrs by Annexin-V/FITC/propidium iodide staining-based flow cytometry method. The format is functional, cell-based.
Experiment [19] relates to HeLa. The experiment is described as follows: Cell cycle arrest in human HeLa cells assessed as accumulation at G2/M phase at 25 nM after 24 hrs by propidium iodide staining-based flow cytometry method (reference value: 19.0%). In kind it is functional.
In experiment [20] the test system is HeLa. Kind of experiment: Cell cycle arrest in human HeLa cells assessed as accumulation at G2/M phase at 50 nM after 24 hrs by propidium iodide staining-based flow cytometry method (reference value: 19.0%). The format is functional.
For experiment [21], the system named is HeLa. Kind of experiment: Cell cycle arrest in human HeLa cells assessed as accumulation at G2/M phase at 100 nM after 24 hrs by propidium iodide staining-based flow cytometry method (reference value: 19.0%). In kind it is functional.
The test system of experiment [22] is HeLa. Kind of experiment: Cell cycle arrest in human HeLa cells assessed as accumulation at G2/M phase after 24 hrs by propidium iodide staining-based flow cytometry method. In kind it is functional.

As for `C=C(/C(C)=C/c1ccc(OC)cc1)c1cc(OC)c(OC)c(OC)c1`, the IC50 in the experiment with A549 came to 356 nM; with HeLa [1], 495 nM; in the experiment with PC-3 it was 487 nM; in the experiment on MCF7, 965 nM; in the experiment on A2780, 839 nM.

For `CCCC=C(/C(C)=C/c1ccc(OC)c(O)c1)c1cc(OC)c(OC)c(OC)c1`, the IC50 amounted to 2460 nM with A549; 3120 nM in the experiment with HeLa [1]; 4510 nM in the experiment with PC-3; 3970 nM with MCF7; 2930 nM in the experiment with A2780.

As to `COc1ccc(/C=C(\C)C(=O)c2cc(OC)c(OC)c(OC)c2)cc1O`, the IC50 was determined as 4 nM in the experiment on A549; 5 nM in the experiment with HeLa [1]; 9 nM with PC-3; 5 nM in the experiment with MCF7; 3 nM with A2780.

In the case of `C=C(/C(C)=C/c1ccc(OC)c(N)c1)c1cc(OC)c(OC)c(OC)c1`, the half-inhibitory concentration (IC50) with A549 came out at 269 nM; in the experiment with HeLa [1] it was 286 nM; with PC-3, 457 nM; in the experiment on MCF7 it was 356 nM; in the experiment with A2780, 279 nM.

On to `C=C(/C=C/c1ccc(OC)c(N)c1)c1cc(OC)c(OC)c(OC)c1`, for which the IC50 amounted to 137 nM in the experiment with A549; 234 nM with HeLa [1]; 560 nM in the experiment on PC-3; 786 nM in the experiment with MCF7; 582 nM with A2780.

In the case of `C=C(/C=C/c1ccc(OC)c(O)c1)c1cc(OC)c(OC)c(OC)c1`, the concentration for half-maximal inhibition (IC50) with A549 stood at 286 nM; with HeLa [1] it was 320 nM; in the experiment with PC-3 it was 423 nM; in the experiment on MCF7, 569 nM; in the experiment on A2780, 457 nM.

Take `CCC=C(/C(C)=C/c1ccc(OC)c(O)c1)c1cc(OC)c(OC)c(OC)c1`: the IC50 with A549 was 2020 nM; in the experiment with HeLa [1] it was 3120 nM; in the experiment with PC-3, 4230 nM; in the experiment with MCF7, 8240 nM; with A2780, 5290 nM.

For `CCC=C(/C=C/c1ccc(OC)c(N)c1)c1cc(OC)c(OC)c(OC)c1`, the 50% inhibitory concentration (IC50) in the experiment with A549 was 398 nM; in the experiment with HeLa [1] it was 314 nM; in the experiment on PC-3, 285 nM; in the experiment with MCF7 it was 486 nM; in the experiment on A2780, 248 nM.

As to `C=C(/C(C)=C/c1ccc(OC)c(F)c1)c1cc(OC)c(OC)c(OC)c1`, the IC50 in the experiment on A549 stood at 219 nM; with HeLa [1], 483 nM; in the experiment with PC-3, 354 nM; in the experiment on MCF7 it was 412 nM; in the experiment on A2780 it was 561 nM.

As for `CC=C(/C=C/c1ccc(OC)c(N)c1)c1cc(OC)c(OC)c(OC)c1`, the IC50 in the experiment on A549 came out at 247 nM; with HeLa [1], 217 nM; in the experiment with PC-3, 319 nM; in the experiment with MCF7, 247 nM; with A2780, 137 nM.

For `CC=C(/C(C)=C/c1ccc(OC)c(O)c1)c1cc(OC)c(OC)c(OC)c1`, the IC50 is 637 nM in the experiment with A549; 563 nM in the experiment on HeLa [1]; 789 nM in the experiment on PC-3; 604 nM in the experiment with MCF7; 505 nM with A2780.

As to `CO/C=C(\C=C\c1ccc(OC)c(O)c1)c1cc(OC)c(OC)c(OC)c1`, the IC50 in the experiment with A549 was 1600 nM; in the experiment on HeLa [1] it was 5630 nM; in the experiment with PC-3, 5320 nM; with MCF7, 3260 nM; in the experiment with A2780, 2220 nM.

As for `C=C(/C(C)=C/c1ccc(OC)c(O)c1)c1cc(OC)c(OC)c(OC)c1`, the IC50 was 56 nM in the experiment with A549; 60 nM in the experiment on HeLa [1]; 61 nM with PC-3; 89 nM in the experiment on MCF7; 64 nM in the experiment with A2780; 1010 nM in experiment [2]. For the same compound, the result with HeLa [3], in the experiment on HeLa [4] and in the experiment with HeLa [5] was Active. The Activity is given as 16% in the experiment with HeLa [6]; 79.1% in the experiment on HeLa [7]; 3.32% in the experiment on HeLa [8]; 1.56% in the experiment on HeLa [9]; 29.8% with HeLa [10]; 62.7% in the experiment with HeLa [11]. The Activity with HeLa [12] was found to be 36.6%; with HeLa [13], 5.8%; in the experiment on HeLa [14], 1.77%; in the experiment with HeLa [15], 56.7%; in the experiment on HeLa [16], 4.77%; with HeLa [17], 1.91%. The Activity result was “Dose-dependent effect” in the experiment on HeLa [18]; 30% with HeLa [19]; 43% in the experiment with HeLa [20]; 72% in the experiment with HeLa [21]; “Dose-dependent effect” with HeLa [22].

By IC50 is commonly meant the concentration needed to halve the response being measured. The low end stands for higher potency, the high end for lower potency.
